# From PMC6803818 (Future Medicinal Chemistry, 2019)
# Entries after “also recorded” stand apart in the source; their conditions may differ. Like-named read-outs stand apart in the source and are kept apart here.
# Assays:
# [1] = test system: cancer cell lines with homozygous Y220C mutation; details: cited from earlier work
# [2] = target: p53-Y220C DBD (Homo sapiens, UniProt P04637, M133L/N239Y/N268D/V203A/Y220C); experiment: Isothermal titration calorimetry; assay type: binding
# [3] = target: stabilized p53-Y220C DBD (Homo sapiens, UniProt P04637, M133L/N239Y/N268D/V203A/Y220C); experiment: Differential scanning fluorimetry; assay type: binding; details: compound concentration 250 μM, 8-μM protein
# Outline: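 Thermal shift by DSF used 8 μM stabilized human p53 DBD (residues 94–312, M133L/V203A/N239Y/N268D plus Y220C) with 10× SYPRO Orange. Buffer was 25 mM KPi pH 7.2, 150 mM NaCl, 1 mM TCEP, with 5% (v/v) DMSO final. Test compound was at 250 μM. ΔTm = Tm(mutant + ligand) − Tm(mutant), averaged over replicate runs.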
# [4] = Cell viability, 72 h incubation, isogenic knockout; assay type: cell-based, human; details: human
# Outline: (§1)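 HUH-7 (Y220C) cells and an isogenic CRISPR/Cas9 p53 knockout clone (HUH7-F1: codon-124 frameshift on one allele, deletion of residues 125–223 on the other) were exposed to 0.6–15 μM test compound for 72 h. Viability was read in quadruplicate and normalized to blank (=1) and no-cell (=0) controls. Data are mean ± SEM of triplicates, with a paired t-test comparing parental and knockout lines.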
# [5] = test system: HUH-7 cells (homozygous p53-Y220C); experiment: Cell viability, 72 h incubation; assay type: cell-based, human; details: for p53-Y220C-dependent cell viability reduction: HUH-7 versus HUH-7 p53 KO
# Outline: as §1
# [6] = test system: NUGC-3 (Y220C) and NUGC-4 (wild-type p53); experiment: Cell viability of gastric cancer cell lines, 72 h; assay type: cell-based, human; details: NUGC-3 (Y220C) versus NUGC-4 (wild-type p53)
# [7] = target: p53 Y220C DBD (94-312) (Homo sapiens, UniProt P04637, M133L/N239Y/N268D/V203A/Y220C); experiment: Light scattering assay, aggregation kinetics at 37°C; assay type: biochemical; details: for slowing of initial rate of Y220C aggregation relative to PK9318: 15 μM compound
# [8] = target: p53 wild type (Homo sapiens, UniProt P04637); experiment: DSF with wild type p53 DBD; assay type: binding; details: same conditions as in Table 1 (250 μM)
# Outline: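 Thermal shift of the p53 DNA-binding domain (8 μM) with 10× SYPRO Orange in 25 mM KPi (pH 7.2), 150 mM NaCl, 1 mM TCEP, at 5% (v/v) final DMSO. Test compound was present at 250 μM. ΔTm = Tm (protein + ligand) − Tm (protein alone).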
# [9] = test system: HUH-7 p53 KO cells (HUH7-F1); experiment: Cell viability, 72 h incubation, isogenic knockout; assay type: cell-based, human; details: 0.6 to 15 μM, 72 h, HUH-7 p53 KO
# Outline: as §1
# [10] = read-out: ITC KD, ¶ single measurement with ITC fit error, # mean of at least three independent measurements with SEM
structure (smiles),measurement,setting,value
Cn1cc(-c2ccccc2)c(-n2cccc2)n1 [PK7088],effect in Y220C cancer cell lines,[1],induced a mutant-specific increase in the amount of correctly folded protein and upregulation of p53 target genes p21 and NOXA
CCn1c2ccc(CNC)cc2c2ccc(Br)cc21 [PK9284],affinity increase compared with PK083,[2],ca. tenfold
same,Kd,[2]; [10],14.2 ± 2 µM
same,DSF ΔTM (°C),[3],3.0 ± 0.1 °C
CCOc1ccc2c3cc(CNC)ccc3n(CC)c2c1 [PK9295],Kd,[2],62 ± 6.5 µM
CCn1c2ccc(CNC)cc2c2ccc(-c3cccs3)cc21 [PK9318],"viability at 72 h, 7.5 µM",[4],88%
same,"viability at 72 h, 15 µM",[4],40%
same,cell viability,"[5]; 15 μM, 72 h, HUH-7",complete viability loss
same,concentration inducing viability loss,"[5]; 72 h, HUH-7",≥ 3.75 mM
same,p53-Y220C-dependent cell viability reduction,[5]; 72 h,p53-Y220C-dependent cell viability reduction was observed; also recorded: Y220C-mutant-specific viability reduction
same,viability at 7.5 µM,"[5]; Homo sapiens, Huh-7, 72 h, read-out: cell viability",58%
same,preferential viability reduction in p53-Y220C cells,[6],preferential viability reduction in p53-Y220C cells
same,lowering of initial aggregation rate versus no compound,"[7]; 30 μM compound, 1:10 protein–ligand ratio",approximately sixfold lower initial aggregation rate
same,DSF ΔTM (°C),[3]; 250 µM,3.6 ± 0.2 °C
CCn1c2ccc(CNC)cc2c2ccc(-c3ccco3)cc21 [PK9320],Kd,[2]; [10],4 µM
same,preferential viability reduction in p53-Y220C cells,[6],preferential viability reduction in p53-Y220C cells
same,DSF ΔTM (°C),[3]; 250 µM,3.7 ± 0.0 °C
CCn1c2ccc(CNC)cc2c2ccc(-c3ccoc3)cc21 [PK9321],Kd,[2]; [10],5.6 ± 1.1 µM
CCn1c2ccc(CNC)cc2c2ccc(-c3cscn3)cc21 [PK9323],stabilization of the wild type in DSF,[8],neither the starting scaffold PK083 nor the second-generation carbazole PK9323 did show any stabilization of the wild type
same,preferential viability reduction in p53-Y220C cells,[6],preferential viability reduction in p53-Y220C cells
CCn1c2ccc(CNC)cc2c2ccc(-c3ccc(C)s3)cc21 [PK9327],slowing of initial rate of Y220C aggregation relative to PK9318,[7],by a factor of two
CCn1c2ccc(CNC)cc2c2ccc(-c3cc(C)cs3)cc21 [PK9328],Kd,[2]; [10],1.7 ± 0.2 µM
same,"viability at 72 h, 7.5 µM",[4],> 50%
same,cell viability,"[5]; 7.5 μM, 72 h, HUH-7",complete viability loss
same,concentration inducing viability loss,"[5]; 72 h, HUH-7",≥ 3.75 mM
same,p53-Y220C-dependent cell viability reduction,[5]; 72 h,p53-Y220C-dependent cell viability reduction was observed
same,p53-Y220C-dependent cell viability reduction,"[5]; 72 h, listed as PK3328",Y220C-mutant-specific viability reduction
same,preferential viability reduction in p53-Y220C cells,[6],preferential viability reduction in p53-Y220C cells
same,slowing of initial rate of Y220C aggregation relative to PK9318,[7],by a factor of two
CCn1c2ccc(CNC)cc2c2ccc(-c3cc(C)c(C)s3)cc21 [PK9329],effect on viability,[9],did not have a significant effect on the viability
same,effect on viability,"[5]; 0.6 to 15 μM, 72 h, HUH-7",did not have a significant effect on the viability
same,p53-Y220C-dependent cell viability reduction,[5]; 72 h,did not show any p53-Y220C-dependent viability reduction
